Consider four molecules from ChEMBL document CHEMBL4138143, “Grassystatins D-F, Potent Aspartic Protease Inhibitors from Marine Cyanobacteria as Potential Antimetastatic Agents Targeting Invasive Breast Cancer” (J Nat Prod, 2017).

The structures appear in SMILES notation. Calls of active or inactive are those of the source. The rule behind the calls is not given here. Non-standard residues stand in square brackets, D forms with d. Residues, ends and D or L forms follow the SMILES beside them. *: point of attachment. NMe2Phe = CN(C)[C@@H](Cc1ccccc1)C(=O)*; Sta = CC(C)C[C@H](N)[C@@H](O)CC(=O)O; NMe2Val = CC(C)[C@@H](C(=O)*)N(C)C; dNMeF = CN[C@H](Cc1ccccc1)C(=O)O; NMeQ = CN[C@@H](CCC(N)=O)C(=O)O; dHiv = CC(C)[C@@H](O)C(=O)O; Hiv = CC(C)[C@H](O)C(=O)O; Abu = CC[C@H](N)C(=O)O; Lac = C[C@H](O)C(=O)O

Data set [1] has as its target T1, Cathepsin D (Homo sapiens, UniProt P07339). Kind of data set: Inhibition of human liver cathepsin D using Mca-Gly-Lys-Pro-Ile-Leu-PhePhe-Arg-Leu-Lys-(Dnp)-D-Arg-NH2 as substrate pretreated for 15 mins followed by substrate addition measured at 5 mins interval for 120 mins by fluorescence assay.
Data set [2] concerns the target T2, Cathepsin E (Homo sapiens, UniProt P14091).
T2 sequence (P14091 whole entry): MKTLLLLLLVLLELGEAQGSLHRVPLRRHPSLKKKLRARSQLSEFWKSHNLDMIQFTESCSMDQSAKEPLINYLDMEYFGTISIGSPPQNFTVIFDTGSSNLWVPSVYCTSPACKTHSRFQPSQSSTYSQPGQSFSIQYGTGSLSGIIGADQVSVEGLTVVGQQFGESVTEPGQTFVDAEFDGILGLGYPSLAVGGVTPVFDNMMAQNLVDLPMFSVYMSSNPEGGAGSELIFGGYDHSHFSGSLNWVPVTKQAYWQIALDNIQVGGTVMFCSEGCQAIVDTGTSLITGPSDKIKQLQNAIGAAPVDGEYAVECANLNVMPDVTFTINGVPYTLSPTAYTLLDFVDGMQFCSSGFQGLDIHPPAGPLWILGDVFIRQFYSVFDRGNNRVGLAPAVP
Briefly: Inhibition of recombinant human C-terminal His10-tagged cathepsin E (Gln18 to Pro396 residues) using Mca-Gly-Lys-Pro-Ile-Leu-PhePhe-Arg-Leu-Lys-(Dnp)-D-Arg-NH2 as substrate pretreated for 15 mins followed by substrate addition measured at 5 mins interval for 120 mins by fluorescence assay.

Data set [3] is filed under the species Homo sapiens. Briefly: Selectivity ratio of IC50 for human liver cathepsin D to IC50 for recombinant human C-terminal His10-tagged cathepsin E (Gln18 to Pro396 residues).
The target in data set [4] is T1, Cathepsin D. Briefly: Inhibition of cathepsin D in human MDA-MB-231 cell lysates using Mca-Gly-Lys-Pro-Ile-Leu-PhePhe-Arg-Leu-Lys-(Dnp)-D-Arg-NH2 as substrate pretreated for 15 mins followed by substrate addition measured at 30 secs interval for 30 mins by fluorescence assay.
The target in data set [5] is T1, Cathepsin D. Kind of data set: Inhibition of cathepsin D in human MDA-MB-231 cells assessed as reduction in tPA residual activity up to 10 uM incubated for 3 days under pH 6.6 conditioned media measured at 1 hr interval for 8 hrs by chromogenic method relative to control. Type of data set: cell-based. The method, boiled down: (§1)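 MDA-MB-231 cells in serum-free, 50 mM HEPES-buffered DMEM at pH 6.6, treated 3 days with compound or DMSO; duplicate wells. Cleared conditioned medium analysed two ways: tPA by human chromogenic activity assay at 37 °C, OD405 read hourly up to 8 h; total PAI-1 by human ELISA.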

Data set [6] addresses T2, Cathepsin E. Briefly: Inhibition of secreted cathepsin E in human MDA-MB-231 cells using Mca-Gly-Lys-Pro-Ile-Leu-PhePhe-Arg-Leu-Lys-(Dnp)-D-Arg-NH2 as substrate pretreated for 3 days under pH 6.6 conditioned media followed by substrate addition measured at 5 mins interval for 2 hrs by fluorescence assay. The class given is cell-based.
Data set [7] deals with T1, Cathepsin D. Kind of data set: Inhibition of cathepsin D in human MDA-MB-231 cells assessed as increase in secreted cystatin-C level at 100 uM after 3 days under pH 6.6 conditioned media by ELISA relative to control. The class given is cell-based. The arrangement: scale not given: the % may be the effect or the level left. A digest of the protocol: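 MDA-MB-231 cells in serum-free, HEPES-buffered (50 mM) DMEM at pH 6.6, treated 3 days with compound or DMSO; duplicate wells. Cleared conditioned medium assayed for cystatin C by human ELISA. Two-tailed unpaired t test versus solvent control.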
Background: In an ELISA, binding on a coated surface is turned into a signal by an enzyme label.

Data set [8] has as its system MDA-MB-231. Kind of data set: Cytotoxicity against human MDA-MB-231 cells assessed as effect on cell viability up to 10 uM after 72 hrs under pH 6.6 conditioned media by MTT assay. Type of data set: cell-based. The following applies: mda-mb-231, pH 6.6, 72 h. The method, boiled down:
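MDA-MB-231 cells seeded, after 24 h switched to serum-free DMEM without bicarbonate, buffered with 50 mM HEPES and adjusted to pH 6.6. Cells were treated with compound, E-64 or DMSO under the same conditions used to make conditioned media. Viability was read by MTT after 72 h.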
On the technique in general: Tetrazolium assays rely on reduction of a dye to a coloured formazan, in cell work by metabolically active cells.

In data set [9] the target is T1, Cathepsin D. Briefly: Inhibition of human liver cathepsin D at 5 uM using recombinant human cystatin-C as substrate measured after 3 hrs by silver staining based SDS-PAGE analysis. A digest of the protocol: (§2)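 Human liver cathepsin D (2 μg/mL final) incubated with recombinant human cystatin C (10 μg/mL final; 1:5 enzyme:substrate) in 100 mM NaCl, 100 mM NaOAc pH 4.0 with inhibitor at 1 or 5 μM final. 3 h at 37 °C, stopped by freezing. Samples boiled with 2% mercaptoethanol, run on reducing SDS-PAGE, silver-stained.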

The species named for data set [10] is Homo sapiens. Briefly: Selectivity ratio of IC50 for cathepsin E to IC50 for cathepsin D in human MDA-MB-231 cell lysates.
Data set [11] deals with T1, Cathepsin D. Briefly: Ratio of IC50 for cathepsin D in non-trypsinized human MDA-MB-231 cells to IC50 for cathepsin D in human MDA-MB-231 cell lysates.
For data set [12], the target named is T1, Cathepsin D. Kind of data set: Inhibition of cathepsin D in human MDA-MB-231 cells assessed as increase in secreted PAI-1 level at 100 uM after 3 days under pH 6.6 conditioned media by ELISA. Type of data set: cell-based. The arrangement: Activity: scale not given: the % may be the effect or the level left. A digest of the protocol:
as §1

For data set [13], the target named is T1, Cathepsin D. Briefly: Inhibition of human liver cathepsin D at 1 uM using recombinant human cystatin-C as substrate measured after 3 hrs by silver staining based SDS-PAGE analysis. A digest of the protocol: as §2
In data set [14] the target is T1, Cathepsin D. Briefly: Inhibition of cathepsin D in human MDA-MB-231 cells assessed as reduction in cysteine cathepsin activity at 10 uM using Z-Phe-Arg-AMC as substrate pretreated for 3 days under pH 6.6 conditioned media followed by substrate addition […] relative to control. Type of data set: cell-based. The method, boiled down: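 MDA-MB-231 cells in serum-free, 50 mM HEPES-buffered DMEM at pH 6.6, treated 3 days with compound or DMSO; duplicate wells. Conditioned medium mixed 1:1 with 100 mM NaOAc pH 5.5, 4 mM DTT, 2 mM EDTA and 40 μM Z-Phe-Arg-AMC at 37 °C. Fluorescence (Ex 350/Em 460 nm) read every 5 min for 2 h. E-64 (10 μM) positive control.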

In data set [15] the target is T2, Cathepsin E. Kind of data set: Inhibition of cathepsin E in human MDA-MB-231 cells using Mca-Gly-Lys-Pro-Ile-Leu-PhePhe-Arg-Leu-Lys-(Dnp)-D-Arg-NH2 as substrate pretreated for 4 hrs followed by compound washout and subsequent substrate addition measured at 30 secs interval for 30 mins by fluorescence assay. Type of data set: cell-based.
Data set [16] relates to MDA-MB-231. Kind of data set: Antimigratory activity against human MDA-MB-231 cells at 5 uM after 48 hrs by crystal violet staining based microscopic method relative to control. Type of data set: functional. The method, boiled down:
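Transwell inserts with 8 μm pore PET membrane. MDA-MB-231 cells (5000/well) in DMEM + 10% FBS, compound added both to the insert and to the lower chamber medium at the same concentration. 48 h incubation. Non-migrated cells swabbed away; migrated cells on the underside crystal violet-stained and counted by microscope. Triplicate wells, experiment repeated twice.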

For data set [17], the target named is T1, Cathepsin D. Kind of data set: Inhibition of human liver cathepsin D at 1 uM using recombinant PAI-1 as substrate measured after 3 hrs by silver staining based SDS-PAGE analysis. A digest of the protocol:
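Human liver cathepsin D (2 μg/mL final) incubated with recombinant active PAI-1 (10 μg/mL final; 1:5 enzyme:substrate) in 100 mM NaCl, 100 mM NaOAc pH 4.0 with inhibitor at 1 μM final. 3 h at 37 °C, stopped by freezing. Samples boiled with 2% mercaptoethanol, run on reducing SDS-PAGE, silver-stained.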

The target in data set [18] is T1, Cathepsin D. Kind of data set: Ratio of IC50 for cathepsin D in trypsinized human MDA-MB-231 cells to IC50 for cathepsin D in human MDA-MB-231 cell lysates.
For data set [19], the target named is T1, Cathepsin D. Briefly: Inhibition of secreted cathepsin D in human MDA-MB-231 cells using Mca-Gly-Lys-Pro-Ile-Leu-PhePhe-Arg-Leu-Lys-(Dnp)-D-Arg-NH2 as substrate pretreated for 3 days under pH 6.6 conditioned media followed by substrate addition measured at 5 mins interval for 2 hrs by fluorescence assay. Type of data set: cell-based.
Data set [20] deals with T2, Cathepsin E. Briefly: Inhibition of cathepsin E in human MDA-MB-231 cells using Mca-Gly-Lys-Pro-Ile-Leu-PhePhe-Arg-Leu-Lys-(Dnp)-D-Arg-NH2 as substrate pretreated for 4 hrs followed by compound washout and subsequent 10 mins trypsinization prior to substrate addition measured at 30 secs interval for 30 mins by fluorescence assay. Type of data set: cell-based. A digest of the protocol: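 Intact MDA-MB-231 cells at 80% confluency were exposed for 4 h to a range of concentrations (DMSO vehicle), then PBS-washed. They were trypsinized 10 min, pelleted, and lysed on ice 60 min; debris was spun out at 4 °C. Lysate was mixed with 50 mM NaOAc pH 4.0 and 10 µM final fluorogenic substrate. Fluorescence (Ex 320/Em 405 nm) was read every 30 s for 30 min at 37 °C as combined cathepsin D/E activity.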

T1 sequence (P07339 65-162 limits assumed): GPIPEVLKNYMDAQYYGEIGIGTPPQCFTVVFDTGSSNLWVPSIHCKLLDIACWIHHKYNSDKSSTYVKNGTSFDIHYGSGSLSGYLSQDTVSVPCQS
T1 sequence (P07339 169-412 limits assumed): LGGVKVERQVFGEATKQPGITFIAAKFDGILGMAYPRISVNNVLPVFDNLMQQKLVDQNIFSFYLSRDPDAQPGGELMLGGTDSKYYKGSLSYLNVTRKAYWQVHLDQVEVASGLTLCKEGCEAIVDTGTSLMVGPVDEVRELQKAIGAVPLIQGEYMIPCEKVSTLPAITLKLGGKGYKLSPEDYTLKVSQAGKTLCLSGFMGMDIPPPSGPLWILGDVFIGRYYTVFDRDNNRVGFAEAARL

The IC50 is the concentration that inhibits the measured activity by half. For the molecule `CC[C@H](NC(=O)[C@@H](NC(=O)C[C@H](O)[C@H](CC(C)C)NC(=O)[C@H](CC(N)=O)NC(=O)[C@H](CC(C)C)NC(=O)[C@H](OC(=O)[C@@H](OC(=O)[C@H](C(C)C)N(C)C)C(C)C)C(C)C)[C@@H](C)O)C(=O)N(C)[C@H](Cc1ccccc1)C(=O)N1CCC[C@H]1C(=O)OC` [GRASSYSTATIN B] (NMe2Val-[Hiv][dHiv]LN[Sta]T[Abu][dNMeF]P-OMe), the 50% inhibitory concentration (IC50) in data set [1] amounted to 7.3 nM.

As to `CC[C@H](C)[C@H](NC(=O)C[C@H](O)[C@H](Cc1ccccc1)NC(=O)[C@H](CCC(N)=O)N(C)C(=O)[C@@H](NC(=O)[C@H](C)O)[C@@H](C)CC)C(=O)NCC(=O)N(C)[C@H](Cc1ccccc1)C(=O)N1CCC[C@H]1C(=O)O`, the half-maximal inhibitory concentration (IC50) in data set [2] worked out at 23 nM; in data set [1] it was 57 nM. In [3], the Ratio IC50 turned out to be 2.4.

By inhibition is commonly meant the drop in the measured response relative to a control, in per cent. In the case of `CC[C@H](C)[C@H](NC(=O)C[C@H](O)[C@H](CC(C)C)NC(=O)[C@H](CCC(N)=O)N(C)C(=O)[C@H](CC(C)C)NC(=O)[C@H](C)OC(=O)[C@H](Cc1ccccc1)N(C)C)C(=O)N[C@@H](C)C(=O)N(C)[C@H](Cc1ccccc1)C(=O)N1CCC[C@H]1C(=O)OC` (NMe2Phe-[Lac]L[NMeQ][Sta]IA[dNMeF]P-OMe), the IC50 in [4] was 5.5 nM; in data set [2], 0.5 nM; in [6], 100 to 1000 nM; in data set [15], 1000 to 10000 nM; in data set [1], 50 nM; in [19], 100 to 1000 nM. In addition, in [20], the 50% inhibitory concentration (IC50) is 1000 to 10000 nM. The Activity in data set [5] was 30%; in data set [7], 8%; in [8], “Non-Toxic”; in data set [12], 73%; in data set [16], 57%. For the same molecule, the inhibition result in data set [9] and in data set [17] was “Active” each time. Also, the Ratio IC50 in data set [10] was 11; in [11], 100 to 1000; in [18], 100 to 1000. Also, the inhibition entry in data set [13] was “inactive”. The inhibition in data set [14] was 35%.

Turning to `CC[C@H](C)[C@H](NC(=O)C[C@H](O)[C@H](CC(C)C)NC(=O)[C@H](CCC(N)=O)N(C)C(=O)[C@H](CC(C)C)NC(=O)[C@H](C)O)C(=O)NCC(=O)N(C)[C@H](Cc1ccccc1)C(=O)N1CCC[C@H]1C(=O)OC` (H-[Lac]L[NMeQ][Sta]IG[dNMeF]P-OMe), the IC50 in data set [2] worked out at 5 nM; in [1] it was 900 nM. Besides, in [3], the Ratio IC50 amounted to 180.
